Screening data from PubChem BioAssay.
Shown are actives, neighbours in structure and some others; about 2% of the full set was active somewhere.
ARNT-TACC3 inh: disruptors of human ARNT/TACC3 interaction. Q9Y6A5. AlphaScreen His-ARNT PAS-B/GST-TACC3 binding, luminescence; TACC3 fragment carries E629A point mutation. inhibition, % at 9.99 µM. actives 0.66% (n = 390,000). AID 623870;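 active = mean inhibition of replicates at least 50% and at least half of replicates each reaching 50%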;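 note: 0% = complete ARNT plus TACC3 wells and 100% = ARNT alone without TACC3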
AI-2 QS mod: modulates the Vibrio harveyi AI-2 quorum sensing system; Vibrio harveyi JMH597 AI-2 luminescence/OD600 ratio, 9 h; active compounds read low; strain lacks LuxN and CqsS sensors; 0 = neutral-control median; activity change, % at 7.5 µM; actives 0.4% (n = 300,000); in the data active = activity change below about -75%, passing the limit was not always enough;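 note: luminescence divided by OD600 gain over 9 h not by final OD600 alone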
HIF act: HIF pathway transcriptional activation. U2OS HRE-luciferase reporter, luminescence; normalized: DMSO 0%, desferrioxamine 100%. activation, % at 7.5 µM (by protocol). actives 0.32% (n = 300,000). AID 1910;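 active = mean activation of at least 10% of the iron chelator positive control signal, with at least half of replicates also reaching 10%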
T cruzi repl: blocks replication of Trypanosoma cruzi. T. cruzi beta-gal in NIH3T3, luminescence, 90 h. inhibition, % (no concentration beside the values). actives 1.4% (n = 300,000). AID 1885;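 active = mean inhibition across valid replicates above about 55%, limit read from the data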;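 note: signal also drops with host cell toxicity which is not excluded here; 0% = plate median of DMSO wells and 100% = zero luminescence signal; higher percent means less beta-gal luminescence so fewer parasites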
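compound dosing = single 50 nL compound addition per well in DMSO | material = NIH/3T3 host cells with β-galactosidase reporter T. cruzi | input = 5,000 host fibroblasts per well | timing = ≥90 h infection period, 3 h prior cell attachment | read-out basis = percent inhibition of parasite-derived β-gal signal | detection = GalScreen β-gal luminescence, detergent lysis, 60 min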
* = called active by the depositor; nt = no result given.

SMILES	ARNT-TACC3 inh	AI-2 QS mod	HIF act	T cruzi repl
Cc1ccc(NC(=O)N(Cc2ccco2)Cc2cc3cc(C)cc(C)c3nc2Cl)cc1	nt	3	0	56*
N#CCSc1nc2cc(C(=O)N3CCC(C(N)=O)CC3)ccc2c2nc3ccccc3n12	47*	-2	0	-7
CCOC(=O)C1CCN(c2ncnc3c2c(-c2ccccc2)cn3-c2ccccc2)CC1	1	11	-1	59*
Cc1ccc(Cn2c(O)c(N=NC(=S)Nc3ccccc3F)c3ccccc32)cc1	1	18	0	66*
CCCC(=O)Nc1ccc2c(c1)C(=O)N(C)C[C@H](OC)[C@H](C)CN(CC1CCCC1)[C@@H](C)CO2	0	nt	nt	nt
COc1ccc(C(=O)NC2=Nc3ccccc3N=C(C)C2c2ccccc2)cc1 (centres undefined)	-5	11	25*	-13
COc1cc2c(cc1OC)CN(c1nc(-c3cccnc3)nc3ccccc13)CC2	3	13	-1	55*
C[C@@H]1CN([C@H](C)CO)C(=O)c2cccc(NC(=O)Nc3ccc(C(F)(F)F)cc3)c2O[C@@H]1CN(C)S(=O)(=O)c1cccs1	-5	nt	nt	nt
CCCC(=O)NC(c1ccc(C(C)C)cc1)c1ccc2cccnc2c1O (centres undefined)	-2	17	119*	57*
Cc1ccc(C(=O)O/N=C/c2c(N3CCOCC3)n(C)c3ccccc23)cc1	0	0	0	56*
N#Cc1cccc(-c2ccc3c(c2)[C@H]2[C@H](CCN2Cc2ccncc2)[C@H](CO)N3)c1	14*	nt	nt	nt
CCS(=O)(=O)NCC[C@H]1CC[C@H](NS(=O)(=O)c2cccc(F)c2)[C@H](CO)O1	-14	nt	nt	nt
Cc1cc(Cl)n2c(nc3ccccc32)c1C#N	-2	14	2	71*
CN(C)C=Nc1ncc2c3ccccc3n(CCN(C)C)c2c1C#N	9	4	1	26
C[C@@H]1CN([C@H](C)CO)C(=O)c2cc(NC(=O)Nc3ccc4c(c3)OCO4)ccc2O[C@H]1CN(C)S(C)(=O)=O	-4	nt	nt	nt
O=C(C[C@H]1C[C@@H]2c3cc(NC(=O)c4cccnc4)ccc3O[C@@H]2[C@@H](CO)O1)NCc1ccccn1	4	nt	nt	nt
O=[N+]([O-])c1nn(-c2ccc3c(c2)OCCO3)n(O)c1=NCc1ccc(F)cc1	10	63	3	61*
Cc1cccc2cc(CN(Cc3ccco3)C(=O)Nc3cccc(C#N)c3)c(Cl)nc12	-5	-2	0	60*
CC(C)(C)c1ccccc1OCCN1CCCC1	-6	27	0	60*
CN(C)CCNC(=O)C1CC(=O)N(c2ccc(F)c(Cl)c2)C1 (centres undefined)	-5	16	-1	37
COCc1nnc(NC(=O)c2ccc(S(=O)(=O)N(C)Cc3ccccc3)cc2)o1	49*	52	0	-21
O=C(C[C@H]1CC[C@@H]2[C@H](COC[C@H](O)CN2C(=O)Nc2ccc(Cl)cc2)O1)NC1Cc2ccccc2C1	-27	nt	nt	nt
C/C=C/c1ccc([C@H]2[C@@H](CO)N(C(=O)CC)[C@H]2CNC(=O)C2CC2)cc1	-9	nt	nt	nt
OC(C#CCN1CCCC1)(c1ccccc1)c1cccnc1 (centres undefined)	11	17	1	42
CCOC(=O)c1c(-c2cccs2)csc1NC(=O)c1ccncc1	-2	21	0	55*
SMILES	ARNT-TACC3 inh	AI-2 QS mod	HIF act	T cruzi repl
Cc1ccc(C)c(Cc2c(C)nc3c(C(=O)NCc4ccc5c(c4)OCO5)cnn3c2C)c1	nt	3	-1	68*
COc1cccc(NC(=O)CCC(=O)Nc2cc(OC)c(NC(=O)c3cccs3)cc2OC)c1	50*	14	0	5
O=C(NC1CCCCC1)N[C@@H]1CC[C@H](CC(=O)N2CCOCC2)O[C@H]1CO	-3	nt	nt	nt
C[C@@H]1CN([C@@H](C)CO)C(=O)Cc2cc(NC(=O)Nc3cccc4ccccc34)ccc2O[C@H]1CN(C)C(=O)Nc1ccc(F)cc1	6	nt	nt	nt
N#Cc1nc(-c2cccs2)oc1NCc1ccccc1	20	-91*	0	3
COCC(=O)Nc1ccc2c(c1)[C@H]1C[C@@H](CC(=O)NCc3ccccc3)O[C@@H](CO)[C@H]1O2	-6	nt	nt	nt
COc1ccc(-c2ccc([C@H]3[C@@H]4C=CCC[C@@]4(C)C(=O)N3Cc3ccccc3)c(F)c2)cc1OC	5	12	-2	67*
O=C(COc1ccccc1)Nc1nc(-c2ccncc2)cs1	-1	-9	0	16
Cc1ccccc1OCCNC(=O)/C=C/c1ccc([N+](=O)[O-])cc1	0	0	0	23
CCOc1ccc(NC(=O)C2CCN(S(=O)(=O)c3ccc4c(c3)N(C(C)=O)CCO4)CC2)cc1	1	-2	25*	4
O=C(c1ccc(F)cc1)N1C[C@@H]2[C@H](c3ccccc31)[C@H](CO)N2Cc1ccc2c(c1)OCO2	-1	nt	nt	nt
C[C@H]1CN([C@@H](C)CO)S(=O)(=O)c2ccc(C3=CCCC3)cc2O[C@H]1CN(C)C(=O)c1ccncc1	-1	nt	nt	nt
CCOc1cccc(CN2CCCC(CCC(=O)NCc3ccccc3F)C2)c1O (centres undefined)	-15	40	0	56*
c1ccc2c(c1)nc(NCc1ccc3c(c1)OCO3)n2CCN1CCOCC1	nt	28	0	16
Oc1ccc(N=Nc2ccc(Br)cc2)c(O)c1	3	2	2	60*
COc1ccc(S(=O)(=O)N(C)C[C@@H]2Oc3ccc(NC(=O)CCCCCC(=O)Nc4ccccc4N)cc3C(=O)N([C@H](C)CO)C[C@@H]2C)cc1	2	nt	nt	nt
Cc1nnc(NC(=O)c2ccc(S(=O)(=O)N(C)Cc3ccccc3)cc2)o1	46*	45	-1	-3
CCOC(=O)c1sc(NC(=O)Nc2ccccc2Cl)cc1C	-1	15	0	65*
COC(=O)c1cc(C(=O)c2ccc(C(C)(C)C)cc2)c[nH]1	-4	-85*	1	18
O=C(C1=C[C@@H](c2ccc(C(F)(F)F)cc2)C[C@@H](OCc2ccc(CO)cc2)O1)N1CCN(Cc2ccc3c(c2)OCO3)CC1	-4	19	0	30
O=C(NC(c1ccccc1)c1ccccc1)C1CCCO1 (centres undefined)	2	14	131*	10
CC(NCC(O)COCCC12CC3CC(CC(C3)C1)C2)c1ccccc1 (centres undefined)	-3	14	-1	60*
C[C@@H]1CN([C@H](C)CO)C(=O)c2cc(NC(=O)NC3CCCCC3)ccc2O[C@@H]1CN(C)Cc1ccc(C(=O)O)cc1	9	nt	nt	nt
CCN(CC)C1=CC(=[N+]2CCCC2)CC(C)(C)C1	-7	3	-1	64*
O=C(O)C1Nc2c(O)cccc2C2C=CCC12 (centres undefined)	75*	nt	nt	nt
COc1ccc2nc(NC(=O)c3cccs3)sc2c1	nt	16	21*	11
N=c1c2c(-c3ccccc3)c(-c3ccccc3)n(Cc3ccco3)c2ncn1CCCn1ccnc1	20	12	-3	64*
Cc1cccc(N(CC(O)CON=C2c3ccccc3-c3ccccc32)S(C)(=O)=O)c1 (centres undefined)	0	16	0	60*
O=C(O)CCCCCCCCCCP(=O)(c1ccccc1)c1ccccc1	-5	6	0	23
[N-]=[N+]=Nc1ccccc1C[C@@]1(C(=O)NCCN2CCOCC2)N=C(c2ccc(OCCCO)cc2)O[C@@H]1c1ccccc1	-5	nt	nt	nt
